In article PMC3592994 (Hepatology (Baltimore, Md.), 2013):
Counter-ions that a name gives are not always drawn.

Key:
[1] = system: Bsep, Mdr2, Ost-β, Sult2a1, Shp, Ntcp; assay: Hepatic gene expression in gavaged mice; assay type: in vivo, mouse
Method in brief: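 Female C57BL6 mice aged 7–8 weeks were gavaged twice daily for 2 days with 200 μL 20% cyclodextrin, 50 mg/kg cholic acid, or cholic acid plus 500 mg/kg test compound. Livers were harvested at 4 pm on day 2 after an 8-h fast, and hepatic gene expression was measured. Data are mean ± SEM, n = 6, by one-way ANOVA.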

BSEP, SHP = assay: BSEP and SHP gene expression in primary human hepatocytes; assay type: cell-based; details: 50 μM, 24 hours
BSEP, SHP, CYP7A1 = assay type: cell-based, human; details: 50 μM, 24 hours; for induction of BSEP gene expression: scrambled siRNA group; for repression of CYP7A1 expression: siScramble group; for induction of SHP gene expression: siScrambled group, versus vehicle
FXRα2 = target: T1, FXRα2 (Homo sapiens, UniProt Q96RI1); assay type: cell-based; details: for FXR transactivation relative to vehicle-treated control: 50 μM compound; for FXR transactivation relative to vehicle-treated control / EC50: 24 hours; for EC50: read-out: EC50 of FXR transactivation, agonist mode, 0-100 μM
T1 sequence (Q96RI1 1-472 isoform Q96RI1-2): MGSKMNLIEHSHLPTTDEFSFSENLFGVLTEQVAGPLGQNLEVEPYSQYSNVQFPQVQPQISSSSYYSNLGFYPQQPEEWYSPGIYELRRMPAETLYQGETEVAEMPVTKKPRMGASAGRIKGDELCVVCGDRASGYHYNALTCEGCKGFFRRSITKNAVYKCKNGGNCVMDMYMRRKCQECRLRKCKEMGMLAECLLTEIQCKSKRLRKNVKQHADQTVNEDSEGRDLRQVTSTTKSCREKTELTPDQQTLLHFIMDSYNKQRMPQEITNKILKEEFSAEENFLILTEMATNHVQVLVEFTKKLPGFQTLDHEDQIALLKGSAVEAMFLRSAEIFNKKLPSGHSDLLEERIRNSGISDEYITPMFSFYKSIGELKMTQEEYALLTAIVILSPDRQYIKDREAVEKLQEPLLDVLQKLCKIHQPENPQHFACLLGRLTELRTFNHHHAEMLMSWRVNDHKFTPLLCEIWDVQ
T1 sequence (P19793 1-462 partner): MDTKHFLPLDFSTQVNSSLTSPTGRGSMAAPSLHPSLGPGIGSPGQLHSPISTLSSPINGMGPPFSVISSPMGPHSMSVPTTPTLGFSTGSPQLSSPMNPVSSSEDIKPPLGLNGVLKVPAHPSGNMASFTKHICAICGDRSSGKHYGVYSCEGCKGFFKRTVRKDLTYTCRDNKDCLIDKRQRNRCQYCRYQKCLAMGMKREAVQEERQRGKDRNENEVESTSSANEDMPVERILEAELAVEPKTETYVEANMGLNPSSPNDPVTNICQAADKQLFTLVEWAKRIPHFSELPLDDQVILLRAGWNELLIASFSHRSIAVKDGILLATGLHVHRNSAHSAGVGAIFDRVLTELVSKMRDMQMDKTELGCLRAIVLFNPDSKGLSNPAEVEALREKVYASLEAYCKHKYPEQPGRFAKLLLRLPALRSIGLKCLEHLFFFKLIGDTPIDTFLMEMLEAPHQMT

FXR-LBD = target: T2, FXR-LBD (Homo sapiens, UniProt Q96RI1); assay: HTRF cofactor; assay type: biochemical; details: for CDCA-mediated recruitment of SRC-1 peptide to FXR-LBD: 9 or 100 μM CDCA, 0-600 μM compound, dose-dependent; for recruitment of SRC-1 peptide to FXR-LBD by compound alone: agonist mode, no CDCA
T2 sequence (Q96RI1 244-472 isoform Q96RI1-2): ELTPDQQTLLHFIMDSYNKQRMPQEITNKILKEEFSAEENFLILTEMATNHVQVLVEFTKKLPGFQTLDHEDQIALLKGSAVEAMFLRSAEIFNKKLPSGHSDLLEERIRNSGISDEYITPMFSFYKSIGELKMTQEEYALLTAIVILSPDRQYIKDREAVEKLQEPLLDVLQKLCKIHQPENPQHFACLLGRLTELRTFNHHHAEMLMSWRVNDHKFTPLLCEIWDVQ

FGF19 [2] = assay: Secreted FGF19 in Huh7 cell culture media; assay type: cell-based, human; details: for levels of secreted FGF19: 0.5 μM GW4064
Method in brief: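 Huh7 cells were incubated for 24 h with 0.5 μM GW4064 plus 0–100 μM test compound. FGF19 secreted into the culture medium was then assayed. Data are mean ± SEM, n = 3, by one-way ANOVA.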

BSEP [3] = assay: BSEP protein western blot in Huh7 cells; assay type: cell-based, human; details: 0.5 μM GW4064, 24 hours
[4] = system: FXR-mediated bile acid efflux in Huh7 cells; assay: Huh7 3H-taurocholic acid efflux; assay type: cell-based, human
Method in brief: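 Huh7 cells were pretreated overnight with vehicle or 0.5 μM GW4064 with or without 25–50 μM test compound. Cells were washed for 1.5 h, then ³H-taurocholic acid efflux over 5 min was measured. Data are mean ± SEM, n = 3, by one-way ANOVA.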

[5] = system: primary human hepatocytes; details: primary human hepatocytes ref 19; cited from earlier work
[6] = Serum PM5S in gavaged mice by UPLC/MSMS; assay type: in vivo, mouse
Method in brief: (§1)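 Female C57BL6 mice aged 7–8 weeks were orally gavaged twice daily for 2 days (day 1 at 5:30 and 10:30 pm; day 2 at 8:30 am and 1:30 pm). Groups received 200 μL 20% cyclodextrin, 50 mg/kg cholic acid, or cholic acid plus 500 mg/kg test compound. After an 8-h fast, serum was collected at 4 pm on day 2 and analysed by UPLC/MSMS. Data are mean ± SEM, n ≥ 6, by one-way ANOVA.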

BSEP [7] = details: X. laevis oocytes expressing BSEP ref 20; cited from earlier work
FGF19 [8] = assay: FGF19 gene expression in Huh7 cells; assay type: cell-based, human; details: 25-100 μM PM5S, 0.5 μM GW4064, 24 hours
Method in brief: (§2)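 Relative mRNA was quantified by qPCR. Data are mean ± SEM, n = 3, by one-way ANOVA against the agonist-alone or vehicle group.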

BSEP [9] = assay: BSEP gene expression in Huh7 cells; assay type: cell-based, human
Method in brief: as §2

SHP and MDR3 = SHP and MDR3 gene expression in Huh7 cells; assay type: cell-based, human; details: 0-100 μM PM5S, 0.5 μM GW4064, 24 hours
Method in brief: as §2

NTCP = details: NTCP-transfected Xenopus laevis oocytes ref 19; cited from earlier work
[10] = Serum bile acid concentrations in gavaged mice; assay type: in vivo, mouse; details: CA+PM5S co-gavaged mice versus vehicle or CA groups
Method in brief: as §1

SMILES: C[C@H](CCC(=O)O)[C@H]1CC[C@H]2[C@@H]3[C@H](O)C[C@@H]4C[C@H](O)CC[C@]4(C)[C@H]3C[C@H](O)[C@]12C [CA, cholic acid, reference compound]
- Hepatic gene expression levels of Bsep, Mdr2, Ost-β, and Sult2a1 ([1]; CA group, 50 mg/kg versus vehicle): significantly induced

SMILES: C[C@H](CCC(=O)O)[C@H]1CC[C@H]2[C@@H]3[C@H](O)C[C@@H]4C[C@H](O)CC[C@]4(C)[C@H]3CC[C@]12C [CDCA, chenodeoxycholic acid, reference compound]
- BSEP expression induction (BSEP, SHP): 7.5 fold
- induction of BSEP gene expression (BSEP, SHP, CYP7A1): 390%
- repression of CYP7A1 expression (BSEP, SHP, CYP7A1): > 90%
- induction of SHP gene expression (BSEP, SHP, CYP7A1): 481%

SMILES: C[C@H](O)[C@H]1CC[C@H]2[C@@H]3CC[C@H]4C[C@@H](OS(=O)(=O)[O-])CC[C@]4(C)[C@H]3CC[C@]12C.[Na+] [EPAS, epiallo-pregnanediol 3-sodium sulfate]
- activity of FXR in presence of CDCA (FXRα2): inhibited
- FXR transactivation relative to vehicle-treated control (FXRα2): 183%
- EC50 (FXRα2): 22.6 µM
- CDCA-mediated recruitment of SRC-1 peptide to FXR-LBD (FXR-LBD): inhibited
- recruitment of SRC-1 peptide to FXR-LBD by compound alone (FXR-LBD): unable to induce

SMILES: CC(=O)C1CCC2C3CC[C@@H]4C[C@@H](OS(=O)(=O)O)CC[C@]4(C)C3CC[C@]12C (stereo partly drawn) [EPS, epipregnanolone sulfate]
- activity of FXR in presence of CDCA (FXRα2): inhibited
- FXR transactivation relative to vehicle-treated control (FXRα2): 125%
- EC50 (FXRα2): 15.1 µM
- CDCA-mediated recruitment of SRC-1 peptide to FXR-LBD (FXR-LBD): inhibited
- recruitment of SRC-1 peptide to FXR-LBD by compound alone (FXR-LBD): unable to induce

SMILES: CC(C)c1onc(-c2c(Cl)cccc2Cl)c1COc1ccc(/C=C/c2cccc(C(=O)O)c2)c(Cl)c1 [GW4064, reference compound]
- increase in secreted FGF19 (FGF19 [2]; 0.5 μM GW4064, 24 hours): 2.8 fold
- increase in BSEP protein levels (BSEP [3]; relative to vehicle): 1.5 fold
- 3HTC efflux ([4]; 0.5 μM GW4064 overnight, relative to vehicle): significantly increased

SMILES: CC(=O)[C@H]1CC[C@H]2[C@@H]3CC[C@H]4C[C@@H](OS(=O)(=O)O)CC[C@]4(C)[C@H]3CC[C@]12C [PM5S, epiallopregnanolone sulfate]
- BSEP expression (BSEP, SHP): modestly increased
- SHP expression induction (BSEP, SHP): to a lesser extent than CDCA
- Na+-dependent and Na+-independent influx of taurocholate [5]: reduce
- induction of Bsep and Mdr2 expression ([1]; CA+PM5S group compared to CA group): significantly abrogated
- Shp and Ntcp expression levels ([1]; CA+PM5S, CA and vehicle groups): no differences
- Serum PM5S mean concentration ± SEM ([6]; mice gavaged 50 mg/kg cholic acid + 500 mg/kg PM5S twice daily for 2 days): 3208.6 ± 1847.1 µM
- Serum PM5S mean concentration ± SEM ([6]; mice gavaged 50 mg/kg cholic acid twice daily for 2 days): 10.7 ± 9.6 µM
- levels of secreted FGF19 (FGF19 [2]; 50 μM and 100 μM PM5S): reaching significance
- levels of secreted FGF19 (FGF19 [2]; cotreatment with 10 μM and 25 μM PM5S): trend towards a reduction
- efflux of bile acids (BSEP [7]): reduce the efflux
- GW4064-mediated FGF19 gene expression (FGF19 [8]): significantly reduced
- PM5S concentrations abrogating CDCA-mediated FXR transactivity (FXRα2): ≥ 5 µM
- FXR transactivation relative to vehicle-treated control (FXRα2): 182%
- EC50 (FXRα2): > 83 µM
- induction of BSEP gene expression (BSEP, SHP, CYP7A1): 160%
- repression of CYP7A1 expression (BSEP, SHP, CYP7A1): > 90%
- induction of SHP gene expression (BSEP, SHP, CYP7A1): 200%
- CDCA-mediated BSEP expression (BSEP [9]; all PM5S concentrations tested, 50 μM CDCA, 24 hours): significantly reduced
- GW4064-mediated BSEP gene expression (BSEP [9]; increasing PM5S doses (0-100 μM), 0.5 μM GW4064, 24 hours): completely abolished
- GW4064-mediated BSEP protein expression (BSEP [3]; 10 μM PM5S): inhibited
- BSEP protein expression (BSEP [3]; 25-100 μM PM5S): completely abolished
- CDCA-mediated recruitment of SRC-1 peptide to FXR-LBD (FXR-LBD): able to inhibit
- recruitment of SRC-1 peptide to FXR-LBD by compound alone (FXR-LBD): unable to potentiate
- GW4064-mediated SHP and MDR3 gene expression (SHP and MDR3): significantly abrogated
- taurocholate uptake by NTCP (NTCP): competitively inhibit
- GW4064-induced increase in 3HTC efflux ([4]; cotreated with 25 or 50 μM PM5S, 0.5 μM GW4064): abolished
- serum CA levels [10]: significantly raised
